From ChEMBL document CHEMBL2150885, “Dual anticoagulant/antiplatelet persulfated small molecules” (Eur J Med Chem, 2011)
Activity calls are given as the source filed them. The calls are words filed in the database; no cut-off is given here.

Tests used:
[1] = target: Antithrombin-III (Bos taurus) (UniProt P41361); assay: Inhibition of bovine antithrombin-3 at 1 x 10^-3 M
Plasma [2] = assay: Anticoagulant activity in human plasma assessed as concentration required to double thrombin time at 5 x 10^-3 M; type: functional, cell-free
How it was run: (§1)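 Pooled citrated human plasma; compounds in water (10% DMSO for some), final 5 × 10⁻³ to 0.05 × 10⁻³ M; heparin 0.1–10 UI/mL as reference. APTT, PT and TT measured on a coagulometer with commercial kits, clotting time in s. Duplicates repeated on three days (n = 6). Concentration doubling clotting time obtained by linear regression of each concentration-response curve.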

Plasma [3] = assay: Anticoagulant activity in human plasma assessed as concentration required to double prothrombin time; type: functional; how it was run: as §1
Plasma [4] = assay: Anticoagulant activity in human plasma assessed as concentration required to double activated partial thromboplastin time; type: functional; how it was run: as §1
[5] = target: Coagulation factor X (Homo sapiens) (UniProt P00742); assay: Inhibition of human factor 10a using CH3SO2-D-Leu-Gly-Arg-pNA, AcOH as substrate at 1 x 10^-3 M by chromogenic substrate hydrolysis assay
How it was run: (§2)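 Chromogenic hydrolysis in 50 mM Tris/HCl pH 8.3, 227 mM NaCl, 0.1% BSA, with and without bovine antithrombin III (1 U/mL final). Human factor Xa 0.5 U/mL with CBS 31.39 […], or human thrombin 0.06 U/mL with Chromozym TH […]. Absorbance at 405 nm, enzyme-free blank subtracted; initial slope vs water control gives % inhibition. Compounds at 1 × 10⁻³ M; n = 6.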

[6] = target: Prothrombin (Homo sapiens) (UniProt P00734); assay: Inhibition of human thrombin using Tosyl-Gly-Pro-Arg-p-nitroaniline as substrate at 1 x 10^-3 M by chromogenic substrate hydrolysis assay; how it was run: as §2
Plasma [7] = assay: Anticoagulant activity in human plasma assessed as effect on APC level using CBS 42.46 as synthetic substrate at 1 x 10^-3 M; type: functional
How it was run: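 Compound in saline added to citrated human plasma. Protein C activated by a snake venom-derived activator; enzyme formed quantified by amidolytic activity on chromogenic substrate CBS 42.46. Calibration curve linear 3–150%; normal and pathological control plasmas verify accuracy. Compounds at 1 × 10⁻³ M.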

Blood [8] = assay: Anticoagulant activity in human whole blood assessed as clotting time at 6.25 x 10'4 M by thromboelastography assay; type: functional
How it was run: (§3)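 Citrated whole blood (citrate:blood 1:9) from healthy donors. Compound in saline diluted 1:16 into blood to final 3.12 × 10⁻⁴ or 6.25 × 10⁻⁴ M; saline control. Thromboelastography with intrinsic activator (InTEM); R clotting time and K clot formation time in s. Mean of three independent experiments in duplicate.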

Blood [9] = assay: Anticoagulant activity in human whole blood assessed as clotting formation time at 6.25 x 10'4 M by InTEM-TEG assay; type: functional; how it was run: as §3
[10] = Antiplatelet activity against collagen-ADP-activated platelet in human blood assessed as closure time at 6.25 x 10^-4 M; type: functional
How it was run: (§4)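 Healthy-donor whole blood collected into hirudin (final […]), analysed within 0.5–1 h. Closure time measured in a PFA-100 under high shear through an aperture, platelets activated by a collagen-coated membrane with ADP or epinephrine.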

[11] = Antiplatelet activity against collagen-epinephrine-activated platelet in human blood assessed as closure time at 6.25 x 10^-4 M; type: functional; how it was run: as §4
Platelet [12] = assay: Antiplatelet activity against thrombin receptor-activating peptide-6-induced platelet aggregation in human blood at 6.25 x 10^-4 M measured for 6 mins by multiplate electrical impedance aggregometry; type: functional, cell-based
How it was run: (§5)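 Hirudin-anticoagulated (final […]) healthy-donor whole blood, used within 0.5–1 h. Compound in saline to final 6.25 × 10⁻⁴ M; saline control, acetylsalicylic acid 6.25 × 10⁻⁴ M reference. Blood mixed with saline at 37 °C for 180 s, then agonist at final TRAP-6 […], arachidonic acid 0.5 mM or ADP […]. Impedance recorded 6 min; AUC from mean of two curves, accepted if within 20%.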

Platelet [13] = assay: Antiplatelet activity against arachidonic acid-induced platelet aggregation in human blood at 6.25 x 10^-4 M measured for 6 mins by multiplate electrical impedance aggregometry; type: functional, cell-based; how it was run: as §5
Platelet [14] = assay: Antiplatelet activity against adenosine diphosphate-induced platelet aggregation in human blood at 6.25 x 10^-4 M measured for 6 mins by multiplate electrical impedance aggregometry; type: functional, cell-based; how it was run: as §5
Plasma [15] = assay: Anticoagulant activity in human plasma assessed as effect on prothrombin level by PT clotting time with factor II deficient plasma at 1 x 10^-3 M
Plasma [16] = assay: Anticoagulant activity in human plasma assessed as concentration required to double prothrombin time at 5 x 10^-3 M; type: functional, cell-free; how it was run: as §1
MCF7 = assay: Cytotoxicity against human ER-positive MCF7 cells at 1.5 x 10^-4 after 48 hrs; type: cell-based; conditions: mcf7, 48 h
NCI-H460 = assay: Cytotoxicity against human NCI-H460 cells at 1.5 x 10^-4 after 48 hrs; type: cell-based; conditions: nci-h460, 48 h
[17] = Cytotoxicity against human A375-C5 cells at 1.5 x 10^-4 after 48 hrs; type: cell-based; conditions: a375-c5, 48 h
Mus musculus = species: Mus musculus; assay: Acute hepatic toxicity in CD1 mouse; type: organism-based; conditions: in vivo

Coagulation factor X (Homo sapiens), sequence (P00742 41-179 limits assumed): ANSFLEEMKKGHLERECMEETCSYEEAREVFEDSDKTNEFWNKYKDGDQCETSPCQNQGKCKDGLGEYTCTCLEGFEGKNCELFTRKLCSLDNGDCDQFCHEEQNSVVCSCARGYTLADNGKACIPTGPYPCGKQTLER
Coagulation factor X (Homo sapiens), sequence (P00742 235-488 limits assumed): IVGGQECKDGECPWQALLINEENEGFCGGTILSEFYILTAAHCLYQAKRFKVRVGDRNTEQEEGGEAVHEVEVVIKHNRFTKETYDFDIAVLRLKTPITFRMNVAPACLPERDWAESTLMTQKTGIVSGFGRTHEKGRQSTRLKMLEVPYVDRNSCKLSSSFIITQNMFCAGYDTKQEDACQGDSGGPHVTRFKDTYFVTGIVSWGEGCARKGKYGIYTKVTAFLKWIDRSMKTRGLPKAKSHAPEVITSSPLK
Antithrombin-III (Bos taurus), sequence (P41361 whole entry): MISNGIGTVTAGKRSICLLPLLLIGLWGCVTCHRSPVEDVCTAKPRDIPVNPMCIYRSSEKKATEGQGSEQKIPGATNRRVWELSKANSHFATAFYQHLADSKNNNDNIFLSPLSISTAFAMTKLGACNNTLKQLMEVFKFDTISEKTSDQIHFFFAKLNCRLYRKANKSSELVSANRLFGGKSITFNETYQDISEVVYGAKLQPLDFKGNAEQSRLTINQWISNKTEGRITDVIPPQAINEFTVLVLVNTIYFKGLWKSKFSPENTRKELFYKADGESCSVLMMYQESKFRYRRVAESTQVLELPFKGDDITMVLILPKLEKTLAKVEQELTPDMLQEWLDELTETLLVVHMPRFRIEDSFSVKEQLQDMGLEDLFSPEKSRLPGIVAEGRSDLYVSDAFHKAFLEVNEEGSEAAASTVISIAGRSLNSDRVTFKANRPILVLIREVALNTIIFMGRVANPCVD

SMILES	inhibition [1]	Activity (Plasma [2])	2PT (Plasma [3])	Activity (Plasma [3])	2aPTT (Plasma [4])	Activity (Plasma [4])	inhibition [5]	inhibition [6]	Activity (Plasma [7])	Time (Blood [8])	Time (Blood [9])	AUC (Platelet [12])	AUC (Platelet [13])	AUC (Platelet [14])	Activity (Plasma [15])	Activity (MCF7)	Activity (NCI-H460)	Activity [17]	further results
O=C1O[C@H]([C@H](COS(=O)(=O)[O-])OS(=O)(=O)[O-])C(OS(=O)(=O)[O-])=C1OS(=O)(=O)[O-].[Na+].[Na+].[Na+].[Na+] [ASCORBIC ACID PERSULFATE]	inactive	inactive	> 5 mM	Dose-dependent effect	0.315 mM	Dose-dependent effect	inactive	inactive	94%	205 s	84 s	1100 AU.min	905 AU.min	680 AU.min	91.5%				Time [10]: 106 s; Time [11]: 121 s
O=C(/C=C/c1ccc(OS(=O)(=O)[O-])c(OS(=O)(=O)[O-])c1)O[C@@H]1C[C@](OS(=O)(=O)[O-])(C(=O)O)C[C@@H](OS(=O)(=O)[O-])[C@H]1OS(=O)(=O)[O-].[Na+].[Na+].[Na+].[Na+].[Na+] [CHLOROGENIC ACID PERSULFATE]	inactive	inactive			3.66 mM	Dose-dependent effect	inactive	inactive	95%						82%				Activity (Plasma [16]): inactive
O=c1ccc2cc(O[C@@H]3O[C@H](COS(=O)(=O)[O-])[C@@H](OS(=O)(=O)[O-])[C@H](OS(=O)(=O)[O-])[C@H]3OS(=O)(=O)[O-])c(OS(=O)(=O)[O-])cc2o1.[Na+].[Na+].[Na+].[Na+].[Na+] [ESCULIN PERSULFATE]	inactive	inactive	> 5 mM	Dose-dependent effect	0.309 mM	Dose-dependent effect	inactive	inactive	87%	340 s	95 s	890 AU.min	980 AU.min	980 AU.min	64.5%	Non-toxic	Non-toxic	Non-toxic	
COc1ccc(-c2cc(=O)c3c(O)cc(O[C@@H]4O[C@H](CO[C@@H]5O[C@@H](C)[C@H](OS(=O)(=O)[O-])[C@@H](OS(=O)(=O)[O-])[C@H]5OS(=O)(=O)[O-])[C@@H](OS(=O)(=O)[O-])[C@H](OS(=O)(=O)[O-])[C@H]4OS(=O)(=O)[O-])cc3o2)cc1O.[Na+].[Na+].[Na+].[Na+].[Na+].[Na+] [HEXASULFATED DIOSMIN]					4.35 ×10⁻⁴ M				87%			1090 AU.min	340 AU.min	200 AU.min	54%	Non-toxic	Non-toxic	Non-toxic	Activity (Mus musculus): Non-toxic
COc1ccc([C@@H]2CC(=O)c3c(O)cc(O[C@@H]4O[C@H](CO[C@@H]5O[C@@H](C)[C@H](OS(=O)(=O)[O-])[C@@H](OS(=O)(=O)[O-])[C@H]5OS(=O)(=O)[O-])[C@@H](OS(=O)(=O)[O-])[C@H](OS(=O)(=O)[O-])[C@H]4OS(=O)(=O)[O-])cc3O2)cc1O.[Na+].[Na+].[Na+].[Na+].[Na+].[Na+] [HEXASULFATED HESPERIDIN]					4.13 ×10⁻⁴ M				85%			1200 AU.min	150 AU.min	150 AU.min	47.5%	Non-toxic	Non-toxic	Non-toxic	
O=S(=O)([O-])OCc1ccccc1O[C@@H]1O[C@H](COS(=O)(=O)[O-])[C@@H](OS(=O)(=O)[O-])[C@H](OS(=O)(=O)[O-])[C@H]1OS(=O)(=O)[O-].[Na+].[Na+].[Na+].[Na+].[Na+] [SALICIN PERSULFATE]	inactive	inactive	> 5 mM	Dose-dependent effect	0.899 mM	Dose-dependent effect	inactive	inactive	93%						66%	Non-toxic	Non-toxic	Non-toxic	
